# From ChEMBL document CHEMBL1141997, “The discovery and synthesis of novel adenosine receptor (A(2A)) antagonists” (Bioorg Med Chem Lett, 2005)
# Assay: Inhibition constant against Adenosine A2a receptor
# Method in brief: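 Membranes from HEK cells expressing human A2A receptor, incubated with 1 nM [3H]SCH-58261 and 10 test concentrations. Buffer: phosphate-buffered saline with 10 mM MgCl2, 0.04% methyl cellulose, adenosine deaminase and 4% DMSO. Incubation 60 min at 23 °C, then filtration and washes with cold water. Nonspecific binding defined with CGS-15943. Duplicates, each compound tested twice. IC50 from one-site fit, Ki by Cheng–Prusoff.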
row,SMILES,Ki [nM]
1,Nc1nc(-c2ccccc2)c2c(n1)-c1ccccc1C2=O,1.7
2,Nc1nc(-c2ccccc2)c2c(n1)-c1ccccc1C2O (stereo not given),168
3,Cc1ccc2c(c1)-c1nc(N)nc(-c3ccc(CO)o3)c1C2,2.6
4,CCc1ccc2c(c1)-c1nc(N)nc(-c3ccc(Br)o3)c1C2,2.6
5,Nc1nc(-c2ccc(Br)o2)c2c(n1)-c1cc(Cl)ccc1C2,1
6,CC(C)c1ccc2c(c1)-c1nc(N)nc(-c3ccc(Br)o3)c1C2,0.8
7,Cc1ccc2c(c1)-c1nc(N)nc(C3CCC(Br)O3)c1C2 (stereo not given),4.2
8,Nc1nc(-c2ccc(Br)o2)c2c(n1)-c1cc(N3CCCC3)ccc1C2,3.9

# More lines, in order of falling Ki, values ahead:
row,Ki [nM],SMILES
1,172,Nc1nc(-c2ccccc2)c2c(n1)-c1ccccc1CC2
2,154,Cc1ccc2c(c1)-c1nc(N)nc(-c3ccccn3)c1C2
3,56.9,Cc1ccc2c(c1)-c1nc(N)nc(-c3ccncc3)c1C2
4,40.5,Nc1nc(-c2ccccc2)c2[nH]c3ccccc3c2n1
5,11,Cc1ccc2c(c1)-c1nc(N)nc(-c3ccccc3)c1C2
6,10.9,Nc1nc(-c2ccc(Br)o2)c2c(n1)-c1cc(-c3ccccc3)ccc1C2
7,9,Nc1nc(-c2ccccc2)c2oc3ccccc3c2n1
8,8.1,CC(C)(C)c1ccc2c(c1)-c1nc(N)nc(-c3ccc(Br)o3)c1C2
9,7.1,Cc1ccc2c(c1)-c1nc(N)nc(-c3ccc(C)o3)c1C2
10,6.7,Cc1ccc2c(c1)-c1nc(N)nc(-c3ccco3)c1C2
11,4.2,Cc1ccc2c(c1)-c1nc(N)nc(-c3ccc(Br)o3)c1C2
12,1.6,COc1ccc2c(c1)-c1nc(N)nc(-c3ccc(Br)o3)c1C2
